Results on 16 compounds are retold here after ChEMBL document CHEMBL1124445, “Synthesis and pharmacology of a series of 3- and 4-(phosphonoalkyl)pyridine- and -piperidine-2-carboxylic acids. Potent N-methyl-D-aspartate receptor antagonists” (J Med Chem, 1989).

pIC50: −log10 of the molar value.

Test [1] can be described thus: Compound was evaluated for the inhibition of the binding of [3H]-CPP against NMDA receptor in mice. The essentials:
(§1)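 Racemic compounds tested for displacement of [3H]CPP binding to the NMDA receptor. Affinity reported as IC50 in nM.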

The test system of the next test is Mus musculus. In words: Ability to protect against NMDA-induced lethality in mice after intraperitoneal administration. In kind it is functional. The settings on record: ip, read-out: MED. The essentials:
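Mice received the test drug ip 30 min before NMDA at 200 mg/kg ip; compounds were racemic. Five animals per dose. The endpoint was survival for more than 30 min after the NMDA injection. MED is the dose at which at least three of the five mice survived. The highest dose tested was 160 mg/kg.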

Test [2] in a line: Compound was evaluated for the inhibition of the binding of [3H]CPP against NMDA in mice.
The nature of test [3]: Percent displacement determined by inhibition of [3H]-CPP binding against N-methyl-D-aspartate glutamate receptor in mice at 10 uM.
The nature of test [4]: Percent displacement determined by inhibition of [3H]CPP binding against NMDA receptor in mice at 10 uM.
Test [5] is described as follows: Compound was evaluated for the inhibition of the binding of [3H]CPP against N-methyl-D-aspartate glutamate receptor in mice. The essentials: as §1

With `O=C(O)c1ncccc1CCP(=O)(O)O`, the pIC50 in test [1] was 5.46. For the same compound, the minimal effective dose in the test with Mus musculus was more than 160 mg/kg.

For the compound `NC(CCCCCP(=O)(O)O)C(=O)O` (stereo unspecified) [AP-7], the pIC50 in test [2] is 6.49. Further, the minimal effective dose in the test on Mus musculus stood at 160 mg/kg.

With `O=C(O)[C@H]1NCCC[C@H]1CCP(=O)(O)O`, in test [1], the pIC50 was 6.00. The minimal effective dose with Mus musculus was 160 mg/kg.

For `O=C(O)c1ncccc1/C=C/P(=O)(O)O`, the minimal effective dose in the test with Mus musculus is more than 160 mg/kg. Moreover, in test [3], the Displacement came to 26%.

In test [1], `O=C(O)[C@@H]1C[C@H](CP(=O)(O)O)CCN1` [SELFOTEL] showed a negative-log IC50 (pIC50) of 7.02. For the same compound, in the test on Mus musculus, the minimal effective dose was 10 mg/kg.

Turning to `O=C(O)c1cc(CP(=O)(O)O)ccn1`, in the test on Mus musculus, the minimal effective dose is more than 160 mg/kg. In addition, in test [4], the Displacement was determined as 4%.

As to `O=C(O)c1cc(CCCP(=O)(O)O)ccn1`, the minimal effective dose with Mus musculus is more than 160 mg/kg. Also, the Displacement in test [3] was 34%.

Compound `O=C(O)C1CN(CCCP(=O)(O)O)CCN1` (stereo unspecified) gave a pIC50 in test [5] of 7.14. The minimal effective dose in the test with Mus musculus is 2.5 mg/kg.

With `O=C(O)[C@@H]1C[C@H](CCCCP(=O)(O)O)CCN1`, in the test on Mus musculus, the minimal effective dose was more than 160 mg/kg. The Displacement in test [3] worked out at 26%.

Turning to `O=C(O)[C@@H]1C[C@H](CCCP(=O)(O)O)CCN1`, the pIC50 in test [5] is 6.92. Moreover, the minimal effective dose in the test on Mus musculus came out at 40 mg/kg.

In turn, `O=C(O)c1cc(CCP(=O)(O)O)ccn1` showed a pIC50 in test [5] of 5.46. In addition, the minimal effective dose in the test with Mus musculus was more than 160 mg/kg.

In the case of `O=C(O)c1ncccc1/C=C\P(=O)(O)O`, the minimal effective dose in the test with Mus musculus is more than 160 mg/kg. For the same compound, the Displacement in test [3] came out at 20%.

Regarding `O=C(O)[C@H]1NCCC[C@H]1CP(=O)(O)O`, in test [3], the Displacement was 19%.

Regarding `O=C(O)[C@@H]1C[C@H](CCP(=O)(O)O)CCN1`, in test [5], the pIC50 was 5.18. Further, the minimal effective dose with Mus musculus is more than 160 mg/kg.

`O=C(O)c1cc(CCCCP(=O)(O)O)ccn1`: in the test with Mus musculus, the minimal effective dose was more than 160 mg/kg. Further, the Displacement in test [3] amounted to 25%.

As to `O=C(O)c1ncccc1CP(=O)(O)O`, the minimal effective dose with Mus musculus is more than 160 mg/kg. For the same compound, in test [4], the Displacement was -18%.
